These results are taken from ChEMBL document CHEMBL1126647, “Fluorine-18-labeled progestin ketals: synthesis and target tissue uptake selectivity of potential imaging agents for receptor-positive breast tumors” (J Med Chem, 1993).

Data set [1] can be described thus: Partition coefficient (logP). The note with it: octanol/water. It counts as physicochemical. In outline: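 Octanol/water partition measured as log P by the Minick method. For some reference progestins, log P was also measured by shake flask.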
The target of data set [2] is T1, Progesterone receptor (Rattus norvegicus) (UniProt Q63449).
T1 sequence (whole entry): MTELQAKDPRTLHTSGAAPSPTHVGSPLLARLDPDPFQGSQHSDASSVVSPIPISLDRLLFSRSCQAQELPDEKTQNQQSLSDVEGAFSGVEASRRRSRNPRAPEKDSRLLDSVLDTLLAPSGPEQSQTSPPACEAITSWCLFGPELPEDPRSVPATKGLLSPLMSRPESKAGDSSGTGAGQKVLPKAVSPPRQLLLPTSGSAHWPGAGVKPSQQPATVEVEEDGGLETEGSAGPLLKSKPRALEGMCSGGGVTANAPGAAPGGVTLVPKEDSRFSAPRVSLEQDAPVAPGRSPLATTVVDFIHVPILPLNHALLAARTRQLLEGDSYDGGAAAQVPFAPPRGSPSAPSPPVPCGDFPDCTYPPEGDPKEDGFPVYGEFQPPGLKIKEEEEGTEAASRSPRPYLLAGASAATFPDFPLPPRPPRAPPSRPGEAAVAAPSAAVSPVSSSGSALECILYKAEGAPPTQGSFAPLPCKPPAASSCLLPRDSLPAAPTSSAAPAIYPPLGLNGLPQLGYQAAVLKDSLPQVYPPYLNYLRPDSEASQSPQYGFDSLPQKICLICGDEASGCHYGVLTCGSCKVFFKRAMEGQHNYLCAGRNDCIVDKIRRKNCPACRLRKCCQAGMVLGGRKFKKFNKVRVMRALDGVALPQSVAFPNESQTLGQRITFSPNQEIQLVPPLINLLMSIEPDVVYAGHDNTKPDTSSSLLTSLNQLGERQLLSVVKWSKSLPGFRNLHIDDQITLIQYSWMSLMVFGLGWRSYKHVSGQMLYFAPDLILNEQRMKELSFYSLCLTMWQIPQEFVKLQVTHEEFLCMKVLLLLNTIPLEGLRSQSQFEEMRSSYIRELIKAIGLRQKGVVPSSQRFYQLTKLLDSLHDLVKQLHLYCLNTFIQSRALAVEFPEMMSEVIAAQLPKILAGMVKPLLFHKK
The data set can be described thus: Relative binding affinity for progesterone receptor compared to R5020.

Data set [3] concerns the target T1, Progesterone receptor (Rattus norvegicus). The data set can be described thus: Tissue distribution in uterus/muscle 1 hr after [18F]4 injection into estrogen-primed immature rats co-injected ORG 2058 (uterine uptake blocker). It counts as functional, tissue-based. The essentials: (§1)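 Blocking group: estrogen-primed immature female Sprague-Dawley rats (estradiol 5 μg s.c. ×2 days, used 24 h later). ORG 2058 18 μg was co-injected with the tracer dose iv via tail vein, 0.2 mL injection volume in 10% ethanol/saline. Killed 1 h later; tissues weighed and gamma-counted. Results as %ID/g or ratios, mean ± SD, n = 5.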

Data set [4] has the same target. The data set can be described thus: Tissue distribution in uterus 1 hr after [18F]-4 injection into estrogen-primed immature rats co-injected with uterin uptake blocker (ORG 2058). The data set is classed as functional, tissue-based. In outline:
as §1

Data set [5] shares this target. The data set can be described thus: Tissue distribution in uterus 1 hr after [18F]4 injection into estrogen-primed immature rats at low dose. The data set is classed as functional, tissue-based. The essentials:
(§2)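 Estrogen-primed immature female Sprague-Dawley rats (estradiol 5 μg s.c. daily ×2, used 24 h later) were given a reduced tracer dose of 30 μCi in 0.04 mL 10% ethanol/saline, tail vein iv, under ether. Decapitated at 1 h; organs weighed and gamma-counted. Results as %ID/g or uterus/tissue ratio, mean ± SD, n = 5.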

For data set [6] the target is unchanged. In words: Tissue distribution in blood 3 hr after [18F]-4 injection into estrogen-primed immature rats. The data set is classed as functional, tissue-based. In outline:
(§3)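 Immature female Sprague-Dawley rats, estradiol-primed (5 μg s.c. in 20% ethanol/sunflower oil, two successive days, used 24 h later). Tracer (30 Ci/mmol) in 10% ethanol/saline was injected iv into the tail vein under ether anesthesia. Animals were decapitated 3 h postinjection; organs weighed and gamma-counted. %ID/g, mean ± SD, n = 5.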

Data set [7] has the same target. In words: Tissue distribution in bone 1 hr after [18F]4 injection into estrogen-primed immature rats at low dose. The data set is classed as functional, tissue-based. The note with it: Bone element. In outline: as §2
Data set [8] shares this target. The data set can be described thus: Tissue distribution in bone 3 hr after [18F]4 injection into estrogen-primed immature rats. The data set is classed as functional, tissue-based. The note with it: Bone element. The essentials: as §3
Data set [9] shares this target. In words: Tissue distribution in brain 1 hr after [18F]-4 injection into estrogen-primed immature rats at low dose. The data set is classed as functional, tissue-based. In outline: as §2
Data set [10] has the same target. The data set can be described thus: Tissue distribution in fat 1 hr after [18F]4 injection into estrogen-primed immature rats at low dose. It counts as functional, tissue-based. The settings on record: Adipose tissue. In outline:
as §2

Data set [11] shares this target. In words: Tissue distribution in fat 3 hr after [18F]4 injection into estrogen-primed immature rats. The note with it: Adipose tissue. The data set is classed as functional, tissue-based. The essentials:
as §3

The target is the same in data set [12]. In words: Tissue distribution in liver 1 hr after [18F]4 injection into estrogen-primed immature rats at low dose. It counts as functional, tissue-based. In outline:
as §2

Data set [13] has the same target. The data set can be described thus: Tissue distribution in lung 1 hr after [18F]4 injection into estrogen-primed immature rats at low dose. It counts as functional, tissue-based. The essentials: as §2
Data set [14] shares this target. The data set can be described thus: Tissue distribution in lung 1 hr after [18F]4 injection into estrogen-primed immature rats at normal dose. It counts as functional, tissue-based. In outline:
(§4)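 Female Sprague-Dawley rats, 23 days old, primed with estradiol 5 μg s.c. in 20% ethanol/sunflower oil on two days and used 24 h later. Under ether, they received 51 μCi tracer (30 Ci/mmol) iv via the tail vein in 0.1 mL 10% ethanol/saline. Killed by decapitation at 1 h; tissues weighed and gamma-counted. Results as %ID/g or tissue ratios, mean ± SD, n = 5.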

Data set [15] has the same target. The data set can be described thus: Tissue distribution in muscle 1 hr after [18F]4 injection into estrogen-primed immature rats co-injected with uterine uptake blocker (ORG2058). It counts as functional, tissue-based. The essentials:
as §1

The target is the same in data set [16]. In words: Tissue distribution in muscle 1 hr after [18F]4 injection into estrogen-primed immature rats at normal dose. It counts as functional, tissue-based. In outline: as §4
For data set [17] the target is unchanged. In words: Tissue distribution in muscle 3 hr after [18F]4 injection into estrogen-primed immature rats. The data set is classed as functional, tissue-based. In outline:
as §3

For data set [18] the target is unchanged. The data set can be described thus: Tissue distribution in ovaries 1 hr after [18F]4 injection into estrogen-primed immature rats co-injected with uterine uptake blocker (ORG2058). The data set is classed as functional, tissue-based. The note with it: Female gonad. In outline: as §1
The target is the same in data set [19]. The data set can be described thus: Tissue distribution in kidney 1 hr after [18F]4 injection into estrogen-primed immature rats at low dose. The data set is classed as functional, tissue-based. In outline:
as §2

SMILES strings stand for the structures.

`C[C@@]1(c2ccc(F)cc2)O[C@@H]2CC3C4CCC5=CC(=O)CC[C@@H]5C4CC[C@]3(C)[C@]2(C(=O)CO)O1` (stereo partly drawn) yielded a lipophilicity (logP) in data set [1] of 4.92. In addition, in data set [2], the relative binding affinity (RBA) turned out to be 240. The uterus/muscle ratio in data set [3] was determined as 2.42. In addition, the Injected dose/g in data set [4] worked out at 0.86%; in data set [5], 4.06%; in data set [6] it was 0.1%; in data set [7] it was 0.68%; in data set [8] it was 0.64%; in data set [9], 0.39%. Further, the Injected dose/g in data set [10] was found to be 3.78%; in data set [11] it was 1.64%; in [12], 3.93%; in [13], 0.72%; in data set [14], 0.6%; in [15] it was 0.35%. The Injected dose/g in [16] worked out at 0.44%; in data set [17] it was 0.16%; in [18], 1.37%; in data set [19] it was 1.57%.
`CC(=O)[C@@]12O[C@](C)(c3ccc(F)cc3)O[C@@H]1CC1C3CCC4=CC(=O)CC[C@]4(C)C3CC[C@@]12C` (stereo partly drawn) gave a logP in data set [1] of 5.71. In [2], this compound displayed a relative binding affinity (RBA) of 53. For the same compound, in data set [3], the uterus/muscle ratio is 1.69. Further, the Injected dose/g in data set [4] was found to be 1.27%; in [5] it was 3.3%; in data set [6], 0.28%; in data set [7], 1.77%; in [8], 1.69%; in data set [9], 0.57%. In addition, the Injected dose/g turned out to be 5.39% in [10]; 5.06% in [11]; 3.62% in data set [12]; 1.46% in data set [13]; 1.3% in data set [14]; 0.76% in data set [15]. Besides, the Injected dose/g in data set [16] worked out at 0.82%; in [17], 0.49%; in [18] it was 2.29%; in [19], 2.27%.

A word on the logP: it is the decadic logarithm of the partition coefficient of the neutral form, usually between octanol and water. The low end stands for lower lipophilicity, the high end for higher lipophilicity.
